Results from ChEMBL document CHEMBL3632581, “Dimers of Melampomagnolide B Exhibit Potent Anticancer Activity against Hematological and Solid Tumor Cells” (J Med Chem, 2015).

How the values were obtained:
Assay type in all cases: functional
[1] = Cytotoxicity against human EKVX cells after 48 hrs by SRB assay; conditions: for CC50: read-out: LC50 (the source's name)
Summary of the method: (§1)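 NCI-60 five-dose screen at 10−8 to 10−4 M. Cells were plated at 5,000–40,000/well in RPMI 1640 with 5% FBS and 2 mM L-glutamine, then preincubated 24 h, and time-zero plates were TCA-fixed. Compound was added from DMSO stocks and exposed 48 h at 37 °C. Cells were TCA-fixed, SRB-stained, and read at 515 nm. LC50 is the concentration halving the cell population through cell death.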

[2] = tested on: SNB-19; assay: Cytotoxicity against human SNB19 cells after 48 hrs by SRB assay; conditions: SNB-19, 48 h; summary of the method: as §1
[3] = Cytotoxicity against rat 9LSF cells at 10 uM after 48 hrs by colony formation assay relative to DMAPT
Summary of the method: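 9L-SF rat gliosarcoma cells in DMEM/F12 with 10% iron-supplemented calf serum were treated at 50% confluence for 48 h (0.3-20 μM; DMSO <0.1%, DMAPT in saline). Cells were rinsed, trypsinized, counted and seeded for colonies, with irradiated feeders when seeding was below 2,000 cells/cm2. Survival was normalized to control plating efficiency and compared with DMAPT at 10 μM. Treatments in triplicate.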

C=C1C(=O)O[C@H]2[C@H]1CC/C(COC(=O)NCCCCNC(=O)OC/C1=C/CC[C@@]3(C)O[C@H]3[C@H]3OC(=O)C(=C)[C@@H]3CC1)=C\CC[C@@]1(C)O[C@@H]21
GI50 [1]: 3.69 µM
CC50 [1]: 37.3 µM

C=C1C(=O)O[C@H]2[C@H]1CC/C(COC(=O)NCCCCCNC(=O)OC/C1=C/CC[C@@]3(C)O[C@H]3[C@H]3OC(=O)C(=C)[C@@H]3CC1)=C\CC[C@@]1(C)O[C@@H]21
GI50 [2]: 3.97 µM
CC50 ([2]; read-out: LC50 (the source's name)): 92.5 µM

C=C1C(=O)O[C@H]2[C@H]1CC/C(COC(=O)NCCCCCCCCNC(=O)OC/C1=C/CC[C@@]3(C)O[C@H]3[C@H]3OC(=O)C(=C)[C@@H]3CC1)=C\CC[C@@]1(C)O[C@@H]21
fold change (FC) [3]: 303
GI50 [1]: 1.19 µM
CC50 [1]: 4.99 µM
